# A selection: hits, their analogues and other compounds. The true share with any hit is near 5.5%.
# Yeast lifespan up – compounds extending yeast replicative lifespan, primary screen, S. cerevisiae, OD615. S. cerevisiae growth with nicotinamide; deaD strain in restrictive glucose medium. inhibition of the nicotinamide effect, % at 10 µM. hit rate 0.68% among 130,000;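 active = inhibition above a set limit, placed 3 SD over the median of all compounds, cut at about 26% in these data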
#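 System: DeaD-strain S. cerevisiae / Buffer or medium: CSMM-D, restrictive glucose (dextrose) synthetic minimal medium / Probe or stimulus: nicotinamide, 1.5 mM, co-present with compound / Compound: one concentration, 10 µM, DMSO 0.25% / Incubation: 48 h compound exposure at 30 °C, humidified / Technique: optical density (absorbance) at 615 nm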
# KCC2 mod – KCC2 cotransporter modulators, thallium flux, primary screen, cell-based, HEK293 KCC2, FluoZin-2 fluorescence, MLSMR; Solute carrier family 12 member 5 (Homo sapiens), Q9H2X9; KCC2 cells, thallium flux FluoZin-2 fluorescence; B-score of Tl+ flux slope (higher = more flux/activation; lower = inhibition) at 10 µM; hit rate 2.2% among 190,000;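 active = thallium flux slope and its plate-corrected score both differing from the plate sample mean at a set confidence after two filtering rounds, in either direction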;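 also: slope of fluorescence scaled to starting intensity during 10 to 20 s after thallium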
# Target sequence (Q9H2X9 whole entry, looked up): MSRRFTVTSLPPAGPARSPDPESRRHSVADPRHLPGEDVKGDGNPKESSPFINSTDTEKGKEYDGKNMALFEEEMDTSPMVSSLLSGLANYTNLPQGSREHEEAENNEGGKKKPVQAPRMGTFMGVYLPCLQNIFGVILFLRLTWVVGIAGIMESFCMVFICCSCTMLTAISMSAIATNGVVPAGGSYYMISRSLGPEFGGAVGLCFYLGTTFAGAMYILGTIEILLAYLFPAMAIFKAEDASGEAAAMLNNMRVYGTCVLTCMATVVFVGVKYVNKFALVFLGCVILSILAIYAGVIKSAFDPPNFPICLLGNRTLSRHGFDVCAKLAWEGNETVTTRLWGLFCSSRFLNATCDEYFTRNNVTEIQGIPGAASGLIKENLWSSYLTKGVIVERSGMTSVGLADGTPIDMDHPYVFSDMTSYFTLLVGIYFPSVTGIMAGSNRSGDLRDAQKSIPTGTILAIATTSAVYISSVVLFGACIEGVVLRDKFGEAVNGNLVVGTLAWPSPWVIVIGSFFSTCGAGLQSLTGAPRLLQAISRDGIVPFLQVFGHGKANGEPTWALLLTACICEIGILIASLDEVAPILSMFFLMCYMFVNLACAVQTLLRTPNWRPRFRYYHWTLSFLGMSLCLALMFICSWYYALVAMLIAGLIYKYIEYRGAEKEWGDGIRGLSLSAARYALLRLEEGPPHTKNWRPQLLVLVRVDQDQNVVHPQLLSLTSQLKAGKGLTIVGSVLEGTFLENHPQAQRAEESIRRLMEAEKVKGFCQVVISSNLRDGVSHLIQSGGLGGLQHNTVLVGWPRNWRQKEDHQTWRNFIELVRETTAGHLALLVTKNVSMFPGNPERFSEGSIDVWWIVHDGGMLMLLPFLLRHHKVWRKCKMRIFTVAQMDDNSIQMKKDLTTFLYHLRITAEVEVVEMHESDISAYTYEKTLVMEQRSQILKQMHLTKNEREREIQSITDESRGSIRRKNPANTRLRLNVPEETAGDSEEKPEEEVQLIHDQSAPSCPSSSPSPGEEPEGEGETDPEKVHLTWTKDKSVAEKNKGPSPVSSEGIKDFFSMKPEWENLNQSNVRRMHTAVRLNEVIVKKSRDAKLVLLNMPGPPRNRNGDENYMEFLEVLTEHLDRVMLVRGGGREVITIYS
# RAM network inh – inhibitors of the yeast RAM network, primary screen, dse1pr::URA3 reporter, 5-FOA selection; S. cerevisiae dse1pr::URA3 reporter, 5-FOA growth OD615, 2 d; analog-sensitive cbk1-as2 kinase mutant strain; hit rate 1.8% among 190,000; inhibition, % at 50 µM; AID 868, 2007;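 active = inhibition above a set limit, 3 SD over mean compound inhibition, cut at about 8.4% in these data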;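 also: inhibition rescues growth on 5-FOA so higher OD means more RAM inhibition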
# BB579 growth dn – growth inhibitors of yeast BB579 in restrictive medium, primary screen, yeast lifespan-shortening project, S. cerevisiae | inhibition, % at 10 µM | hit rate 0.51% among 140,000 | OD615, 48 h | AID 804, 2007;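 active = inhibition above a set limit, 3 SD over the mean compound inhibition, cut at about 44% in these data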
#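 Test system: Saccharomyces cerevisiae DeaD strain BB579, replicative lifespan model yeast | Buffer or medium: Restrictive CSMM-D medium | Doses: One dose, 10 µM compound with 0.25% DMSO | Incubation: 48 h exposure, 30 °C | Detection: Culture absorbance at 615 nm | Control set: Amphotericin B at 10 µg/mL as positive control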
# WT yeast gro inh – growth inhibition of WT strain, primary screen, mitochondrial fusion inhibitor project, WT and mutant strains, chemical genetic; mitochondrial fusion phenotypic screen; inhibition, % at 10 µM; hit rate 2.1% among 190,000; AID 1362, 2008; in the data active = inhibition above about 58%; tested in S. cerevisiae
# A number is an active result; - = inactive; . = not tested or not shown.
SMILES,Yeast lifespan up,KCC2 mod,RAM network inh,BB579 growth dn,WT yeast gro inh
NC(=O)c1ccsc1NC(=O)CSc1nc2ccccc2c(=O)n1CCCO,-,.,8.9,-,-
CCNc1nc(NC(C)C)nc(N(C#N)C(C)C(=O)N(CC)CC)n1 (configuration not stated),.,-,.,.,.
O=C(NCc1ccncc1)C(=O)N/N=C/c1ccccn1,.,-,-,.,-
Cc1ccc(-c2nn(-c3cc(Cl)ccc3[N+](=O)[O-])c(=O)c3ccccc23)cc1C,-,.,-,-,-
CCOC(=O)Cc1nnc(Nc2cc(C)ccc2C)c2ccccc12,.,-,-,.,-
O=C(N/N=C/c1ccc(O)cc1)c1[nH]c2ccc(Br)cc2c1-c1ccccc1,-,-,-,-,-
Cc1cc(C)n(CC(O)Cn2c3ccccc3c3ccccc32)n1 (configuration not stated),-,-,-,-,-
Cc1cc(O)c(NC(=S)NC(=O)c2ccc(-c3ccc(Cl)cc3)o2)cc1C,-,.,-,-,77
COc1cc2cc(CN(Cc3cccs3)C(=S)Nc3ccccc3)c(=O)[nH]c2cc1OC,-,-,-,-,-
O=C(N/N=C/c1cccc(O)c1)c1ccc(COc2ccccc2Br)cc1,-,-,-,-,80
COc1ccc(CCn2nnnc2C(CC(C)C)N2CCC(C(N)=O)CC2)cc1OC (configuration not stated),-,-,-,-,-
O=c1c2c3c(sc2[nH]c(=S)n1Cc1ccco1)CCC3,.,78,.,.,.
O=[N+]([O-])c1ccc(NCCCNS(=O)(=O)c2ccc(Cl)cc2)c(Cl)c1,-,-,10,-,60
O=C(O)CCn1cc(/C=C/C(=O)c2ccc(Cl)cc2)c(-c2ccc(Br)cc2)n1,-,-,-,52,-
O=C(CSc1nnc(Cc2ccsc2)o1)c1ccccc1,.,-,.,.,.
O=C(CCc1ccccc1)NC(=S)Nc1ccccc1Br,.,-,-,.,75
NC(=O)CN1C(=O)/C(=c2\sc3nc(=O)c(Cc4ccccc4)nn3c2=O)c2ccccc21,.,-,.,.,.
CCSc1nc2ccccc2n1C(=O)/C=C/c1ccc(OC)c(OC)c1,-,-,10,-,-
COc1ccc2cc(C#N)c(N3CCN(C(=O)c4ccccc4C)CC3)nc2c1,.,-,8.8,.,-
Cc1ccc(C(C)C)c(OCc2ccc(C(=O)N/N=C/c3ccc(O)cc3O)cc2)c1,-,-,-,-,61
CC(C)CNC(=S)NC(=O)c1ccc(F)cc1,-,18,-,-,-
CC(=O)N(CCC(Cc1ccccc1)c1ccc2c(c1)OCO2)Cc1ccccc1F (configuration not stated),-,.,-,-,78
OC(CON=C1c2ccccc2-c2ccccc21)CN1CCNCC1 (configuration not stated),.,-,-,.,-
Cc1ccc(-n2c(C)cc(C3=NNC(=NC4CC4)SC3)c2C)cc1C,-,-,-,-,78
CCCN(CC1CC1)C(=O)COC(=O)c1ccc2c(c1)C(=O)N(c1ccc(OCC)cc1)C2=O,.,-,11,.,-
SMILES,Yeast lifespan up,KCC2 mod,RAM network inh,BB579 growth dn,WT yeast gro inh
Cc1cccc(C)c1OCC(O)CNC(C)C (configuration not stated),-,-,-,-,-
c1ccc(OCCn2cnc3ccccc32)cc1,-,.,-,-,-
CCCOC(=O)Nc1cc(OC)ccc1[N+](=O)[O-],.,-,-,.,-
Cc1sc(NC(=O)c2ccco2)c(C(c2ccc(F)cc2)N2CCN(C)CC2)c1C (configuration not stated),.,-,-,.,95
C/C(CC(C)C)=N\NC(=O)Nc1ccccc1,-,-,-,-,-
CNC(=S)N/N=C/c1cc(C)ccc1C,.,-,-,.,-
O=C(c1ccc(F)cc1)C1CCN(CCn2c(=S)[nH]c3ccccc3c2=O)CC1,.,7.01,.,.,-
